Data published in ChEMBL document CHEMBL1148550, “4-Phenyl-4-[1H-imidazol-2-yl]-piperidine derivatives, a novel class of selective delta-opioid agonists” (Bioorg Med Chem Lett, 2006).

Experiments:
[1] = target: Kappa-type opioid receptor (Homo sapiens, UniProt P41145); assay: Displacement of [3H]U-69593 from cloned human kappa opioid receptor
Outline: (§1)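 Radioligand competition binding at cloned human receptors: [³H]DAMGO for mu, [³H]DPDPE for delta, [³H]U69593 for kappa. Ki is the concentration giving half-maximal inhibition of tracer binding.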

[2] = target: T1, Delta-type opioid receptor (Homo sapiens, UniProt P41143); assay: Displacement of [3H]DPDPE from cloned human delta opioid receptor; outline: as §1
T1 sequence (P41143 whole entry): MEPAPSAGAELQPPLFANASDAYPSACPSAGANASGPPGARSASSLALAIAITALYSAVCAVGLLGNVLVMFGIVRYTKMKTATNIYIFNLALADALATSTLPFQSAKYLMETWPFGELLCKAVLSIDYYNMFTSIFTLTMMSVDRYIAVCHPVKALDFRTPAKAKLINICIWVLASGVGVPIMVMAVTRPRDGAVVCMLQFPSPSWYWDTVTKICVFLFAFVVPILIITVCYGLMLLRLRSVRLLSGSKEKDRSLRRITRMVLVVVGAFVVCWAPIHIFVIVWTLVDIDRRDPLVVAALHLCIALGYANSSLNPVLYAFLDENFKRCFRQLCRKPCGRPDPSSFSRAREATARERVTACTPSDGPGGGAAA

[3] = target: Opioid receptors; mu & delta (Homo sapiens) (UniProt P41143+P35372); assay: Selectivity for cloned human mu opioid receptor over delta opioid receptor; type: protein assay
Opioid receptors; mu & delta (Homo sapiens), sequence (P35372 whole entry, looked up): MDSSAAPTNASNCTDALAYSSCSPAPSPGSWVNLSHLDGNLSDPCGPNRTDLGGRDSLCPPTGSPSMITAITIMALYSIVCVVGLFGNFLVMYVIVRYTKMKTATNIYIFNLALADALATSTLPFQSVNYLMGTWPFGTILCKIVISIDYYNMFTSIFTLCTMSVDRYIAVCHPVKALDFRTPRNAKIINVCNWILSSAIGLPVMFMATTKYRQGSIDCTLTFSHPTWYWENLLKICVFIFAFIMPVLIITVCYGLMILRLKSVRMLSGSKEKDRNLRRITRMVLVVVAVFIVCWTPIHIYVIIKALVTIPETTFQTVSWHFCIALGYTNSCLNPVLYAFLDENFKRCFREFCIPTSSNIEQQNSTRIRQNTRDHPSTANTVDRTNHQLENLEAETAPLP
Opioid receptors; mu & delta (Homo sapiens), sequence (P41143 whole entry, looked up): as the sequence (P41143 whole entry) above

Mu-type opioid receptor = Mu-type opioid receptor (Homo sapiens, UniProt P35372); assay: Displacement of [3H]DAMGO from cloned human mu opioid receptor; outline: as §1
Mu-type opioid receptor, sequence (P35372 whole entry): as the sequence (P35372 whole entry, looked up) above

[4] = target: Opioid receptors; delta & kappa (Homo sapiens) (UniProt P41145+P41143); assay: Selectivity for cloned human kappa opioid receptor over delta opioid receptor; type: protein assay
Opioid receptors; delta & kappa (Homo sapiens), sequence (P41143 whole entry, looked up): as the sequence (P41143 whole entry) above
Opioid receptors; delta & kappa (Homo sapiens), sequence (P41145 whole entry, looked up): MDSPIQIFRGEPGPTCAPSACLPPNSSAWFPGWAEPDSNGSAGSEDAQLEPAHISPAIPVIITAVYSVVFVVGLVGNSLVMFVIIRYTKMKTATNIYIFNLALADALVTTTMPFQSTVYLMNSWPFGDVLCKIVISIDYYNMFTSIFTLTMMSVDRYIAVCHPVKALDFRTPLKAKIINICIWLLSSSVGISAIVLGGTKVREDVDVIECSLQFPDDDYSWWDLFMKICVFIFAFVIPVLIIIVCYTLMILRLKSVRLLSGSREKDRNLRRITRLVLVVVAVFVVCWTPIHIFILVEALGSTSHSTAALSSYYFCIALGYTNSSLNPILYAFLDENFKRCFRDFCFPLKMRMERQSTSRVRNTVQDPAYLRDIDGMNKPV

[5] = target: T1, Delta-type opioid receptor; assay: Agonist potency assessed by [35S]GTP-gammaS binding assay in C6 Glioma cells expressing cloned human delta opioid receptor; type: functional, cell-based
Outline: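 Membranes expressing human δ-opioid receptors; agonism read as percent stimulation of [³⁵S]GTPγS binding against log molar ligand concentration. pEC₅₀ derived from three-parameter logistic curve fits.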

Kappa-type opioid receptor, sequence (P41145 whole entry): as the sequence (P41145 whole entry, looked up) above

Row | Compound | Ki [1] [nM] | Ki [2] [nM] | Ratio Ki [3] | Ki (Mu-type opioid receptor) [nM] | Ratio Ki [4] | EC50 [5] [nM]
1 | NS(=O)(=O)N1CCC(c2ccccc2)(c2nccn2Cc2ccccc2)CC1 | > 4650 | 106 | > 44 | > 4650 | > 44 | –
2 | Cn1c(N2CCC(c3ccccc3)(c3nccn3Cc3ccccc3)CC2)nc2ccccc21 | 40 | 138 | 1.7 | 235 | 0.29 | –
3 | CN1CCN(C(=O)N2CCC(c3ccccc3)(c3nccn3Cc3ccccc3)CC2)CC1 | 858 | 161 | > 29 | > 4650 | 5.3 | –
4 | CCNC(=O)N1CCC(c2ccccc2)(c2nccn2Cc2ccccc2)CC1 | 242 | – | – | > 4650 | – | –
5 | c1ccc(Cn2ccnc2C2(c3ccccc3)CCN(c3nccs3)CC2)cc1 | 2530 | 79 | > 58 | > 4650 | 32 | 98
6 | O=C(Nc1ccccc1)N1CCC(c2ccccc2)(c2ncc[nH]2)CC1 | > 4650 | > 465 | – | > 465 | – | –
7 | O=C(Nc1ccccc1)N1CCC(c2ccccc2)(c2nccn2Cc2ccccn2)CC1 | 46 | 3070 | 0.46 | 1420 | 0.015 | –
8 | c1ccc(Cn2ccnc2C2(c3ccccc3)CCN(c3nc4ccccc4s3)CC2)cc1 | – | 73 | > 63 | > 4650 | – | 26
9 | CN(C(=O)N1CCC(c2ccccc2)(c2nccn2Cc2ccccc2)CC1)c1ccccc1 | 397 | – | – | > 4650 | – | –
10 | c1ccc(Cn2ccnc2C2(c3ccccc3)CCN(c3ncccn3)CC2)cc1 | 505 | 18 | > 258 | > 4650 | 28 | 14
11 | O=C(Nc1ccccc1)N1CCC(c2ccccc2)(c2nccn2Cc2cccc(F)c2)CC1 | 1880 | 128 | > 36 | > 4650 | 15 | –
12 | CC(c1ccccc1)n1ccnc1C1(c2ccccc2)CCN(C(=O)Nc2ccccc2)CC1 (configuration not stated) | > 465 | – | – | 497 | – | –
13 | CS(=O)(=O)N1CCC(c2ccccc2)(c2nccn2Cc2ccccc2)CC1 | 2010 | 46 | > 101 | > 4650 | 44 | –
14 | O=S(=O)(Nc1ccccc1)N1CCC(c2ccccc2)(c2nccn2Cc2ccccc2)CC1 | – | 3.2 | – | 980 | – | 832
15 | O=C(Nc1ccccc1)N1CCC(c2ccccc2)(c2nccn2C(=O)c2ccccc2)CC1 | 1190 | 3700 | > 1.2 | > 4650 | 0.32 | –
16 | NC(=O)N1CCC(c2ccccc2)(c2nccn2Cc2ccccc2)CC1 | 334 | 99 | > 51 | > 4650 | 3.4 | –

Now from value to compound:

Row | Ki [1] [nM] | Ki [2] [nM] | Ratio Ki [3] | Ki (Mu-type opioid receptor) [nM] | Ratio Ki [4] | EC50 [5] [nM] | Compound
17 | 782 | – | – | > 4650 | – | – | COc1ccccc1NC(=O)N1CCC(c2ccccc2)(c2nccn2Cc2ccccc2)CC1
18 | 2160 | 203 | > 23 | > 4650 | 11 | – | O=C(Nc1ccccc1)N1CCC(c2ccccc2)(c2nccn2Cc2ccc(F)cc2)CC1
19 | 148 | 97 | 12 | 1210 | 1.5 | – | O=C(Nc1ccc(F)cc1)N1CCC(c2ccccc2)(c2nccn2Cc2ccccc2)CC1
20 | > 4650 | – | – | > 4650 | – | – | O=C(Nc1cccc(F)c1)N1CCC(c2ccccc2)(c2nccn2Cc2ccccc2)CC1
21 | – | 44 | > 10 | > 465 | – | – | COc1ccc(NC(=O)N2CCC(c3ccccc3)(c3nccn3Cc3ccccc3)CC2)cc1
22 | 2060 | 217 | 15 | 3250 | 9 | – | COc1cccc(Cn2ccnc2C2(c3ccccc3)CCN(C(=O)Nc3ccccc3)CC2)c1
23 | 116 | – | – | 428 | – | – | O=C(Nc1ccccc1)N1CCC(c2ccccc2)(c2nccn2Cc2ccccc2F)CC1
24 | 126 | 81 | > 5.7 | > 465 | 1.6 | 1480 | O=C(Nc1ccccc1)N1CCC(c2ccccc2)(c2nccn2Cc2ccccc2)CC1
25 | 152 | – | – | 1380 | – | – | COc1cccc(NC(=O)N2CCC(c3ccccc3)(c3nccn3Cc3ccccc3)CC2)c1
26 | 318 | – | – | 2520 | – | – | O=C(Nc1ccccc1F)N1CCC(c2ccccc2)(c2nccn2Cc2ccccc2)CC1
